# Source: ChEMBL document CHEMBL1154595, “Discovery of selective nonpeptidergic neuropeptide FF2 receptor agonists” (J Med Chem, 2009)
# Active and inactive are the calls of the source.
# Tests used:
# [1] = molecular target: T1, Neuropeptide FF receptor 2 (Homo sapiens, UniProt Q9Y5X5); assay: Agonist activity at human NPFF2 receptor expressed in cells assessed as beta-galactosidase levels at […] after 5 days; type: functional, cell-based
# [2] = molecular target: T2, Neuropeptide FF receptor 1 (Homo sapiens, UniProt Q9GZQ6); assay: Agonist activity at human NPFF1 receptor expressed in cells assessed as beta-galactosidase levels at […] after 5 days; type: functional, cell-based
# T2 sequence (Q9GZQ6 whole entry): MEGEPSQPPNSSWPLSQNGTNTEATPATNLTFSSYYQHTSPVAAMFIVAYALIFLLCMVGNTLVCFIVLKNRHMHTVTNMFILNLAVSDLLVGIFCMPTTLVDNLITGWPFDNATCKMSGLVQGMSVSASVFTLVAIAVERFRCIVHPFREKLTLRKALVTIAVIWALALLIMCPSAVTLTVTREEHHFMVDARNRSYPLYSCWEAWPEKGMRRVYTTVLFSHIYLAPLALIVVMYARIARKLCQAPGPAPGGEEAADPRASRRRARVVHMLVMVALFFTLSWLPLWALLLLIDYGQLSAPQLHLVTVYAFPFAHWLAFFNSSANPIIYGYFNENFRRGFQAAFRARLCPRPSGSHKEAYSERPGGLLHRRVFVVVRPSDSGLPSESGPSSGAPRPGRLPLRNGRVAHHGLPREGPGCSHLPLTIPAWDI
# [3] = molecular target: T2, Neuropeptide FF receptor 1; assay: Agonist activity at human NPFF1 receptor expressed in cells assessed as beta-galactosidase levels after 5 days; type: functional, cell-based
# In short: (§1)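 Functional R-SAT assay at human NPFF1 and NPFF2 receptors in agonist mode. Dose-response curves were built from seven concentrations, each tested in triplicate. Values are mean ± SEM of at least three independent experiments.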
# [4] = molecular target: T1, Neuropeptide FF receptor 2; assay: Agonist activity at human NPFF2 receptor expressed in cells assessed as beta-galactosidase levels after 5 days; type: functional, cell-based; in short: as §1
# Rattus norvegicus [5] = assay: Antiinflammatory activity in ip dosed Sprague-Dawley rat assessed as inhibition of carrageenan-induced paw edema; type: functional, organism-based
# Rattus norvegicus [6] = assay: Antiinflammatory activity in ip dosed Sprague-Dawley rat assessed as inhibition of carrageenan-induced thermal hypersensitivity by hotplate test; type: functional, organism-based
# In short: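 Acute inflammatory pain was produced in rats by carrageenan. Thermal hypersensitivity was measured by hot plate test on a metal plate held at 52 °C.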
# Rattus norvegicus [7] = assay: Antiallodynic activity in Sprague-Dawley rat Kim-Chung model of neuropathic pain assessed mechanical-stimuli induced paw withdrawal threshold at 10 mg/kg; type: functional, organism-based; set-up: dose 10 mg/kg
# In short: (§2)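 Rats underwent spinal nerve ligation (SNL), with sham-operated rats also used. Tactile allodynia was defined as a significant reduction in paw withdrawal threshold to mechanical stimuli.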
# [8] = molecular target: T2, Neuropeptide FF receptor 1; assay: Antagonist activity at human NPFF1 receptor expressed in HEK293T cells assessed as inhibition of PGE2-induced cAMP release; type: functional, cell-based; settings: HEK-293T
# [9] = Activity at alpha-adrenergic receptor
# [10] = molecular target: T2, Neuropeptide FF receptor 1; assay: Agonist activity at human NPFF1 receptor expressed in HEK293T cells assessed as inhibition of PGE2-induced cAMP release; set-up: Activity: scale not given: the % may be the effect or the level left; settings: HEK-293T
# [11] = molecular target: T1, Neuropeptide FF receptor 2; assay: Agonist activity at human NPFF2 receptor expressed in HEK293T cells assessed as inhibition of PGE2-induced cAMP release; settings: HEK-293T
# Rattus norvegicus [12] = organism: Rattus norvegicus; assay: Antiallodynic activity in Sprague-Dawley rat Kim-Chung model of neuropathic pain assessed mechanical-stimuli induced paw withdrawal threshold; type: functional, organism-based; in short: as §2
# Rattus norvegicus [13] = assay: Antiallodynic activity in Sprague-Dawley rat Kim-Chung model of neuropathic pain assessed mechanical-stimuli induced paw withdrawal threshold at 30 mg/kg; type: functional, organism-based; set-up: dose 30 mg/kg; in short: as §2
# [14] = Dissociation constant, pKa of the compound; type: physicochemical
# [15] = Oral bioavailability in Sprague-Dawley rat; type: ADME, organism-based; settings: in vivo
# [16] = Lipophilicity, log P of the compound; type: physicochemical; settings: octanol/water
# [17] = Half life in Sprague-Dawley rat; type: ADME, organism-based; settings: in vivo
# [18] = Clearance in rat liver microsomes; type: ADME, Microsome
# In short: (§3)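 Stability was measured in human and in rat liver microsomes. Clearance is reported in μL/(min·mg) and related to liver blood flow.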
# [19] = Distribution coefficient, log D of the compound; type: physicochemical; settings: octanol/water
# [20] = Clearance in human liver microsomes; type: ADME, Microsome; in short: as §3
# Rattus norvegicus [21] = organism: Rattus norvegicus; assay: Antiallodynic activity in Sprague-Dawley rat Kim-Chung model of neuropathic pain assessed mechanical-stimuli induced paw withdrawal threshold in presence of […]-antagonist dansyl-PQR-amide; type: functional, organism-based
# In short: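 Rats with spinal nerve ligation, plus sham-operated rats. Tactile allodynia was scored as a significant reduction in paw withdrawal threshold. The selective NPFF1 antagonist dansylPQRamide was given at 30 mg/kg ip alongside the test agonist, with systemic dosing.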
# T1 sequence (Q9Y5X5 whole entry): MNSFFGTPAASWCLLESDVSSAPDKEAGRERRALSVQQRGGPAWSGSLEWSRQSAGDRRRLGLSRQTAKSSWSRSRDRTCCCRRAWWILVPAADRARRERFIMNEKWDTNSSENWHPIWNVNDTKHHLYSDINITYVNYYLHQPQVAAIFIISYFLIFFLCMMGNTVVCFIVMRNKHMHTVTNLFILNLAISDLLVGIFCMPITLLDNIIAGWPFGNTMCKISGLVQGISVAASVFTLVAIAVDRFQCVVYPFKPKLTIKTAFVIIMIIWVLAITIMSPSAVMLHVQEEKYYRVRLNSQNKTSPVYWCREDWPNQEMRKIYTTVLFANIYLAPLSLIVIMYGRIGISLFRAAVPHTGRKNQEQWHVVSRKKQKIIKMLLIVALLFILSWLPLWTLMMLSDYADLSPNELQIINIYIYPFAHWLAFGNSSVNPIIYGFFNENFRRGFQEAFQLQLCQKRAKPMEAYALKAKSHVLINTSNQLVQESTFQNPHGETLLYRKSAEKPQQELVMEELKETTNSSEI
SMILES,Efficacy [1] [%],Efficacy [2],EC50 [3] [nM],EC50 [4] [nM],further results
N=C(N)N/N=C/c1c(Cl)cccc1Cl,,,,,Activity [1]: inactive; Activity [2]: inactive
N=C(N)N/N=C/c1ccc(Br)c(Br)c1,90,inactive,,,
N=C(N)N/N=C/c1ccc(-c2ccccc2C(F)(F)F)s1,55,44%,126,158,
N=C(N)N/N=C(\c1ccccc1)c1ccc(Cl)c(Cl)c1,63,46%,794,794,
N=C(N)N/N=C/c1ccc(Cl)c(Cl)c1,68,18%,,,Activity (Rattus norvegicus [5]): inactive; Activity (Rattus norvegicus [6]): Dose-dependent effect; Activity (Rattus norvegicus [7]): Active; Activity [8]: inactive; Activity [9]: inactive
CCCCCNC(=N)N/N=C/c1c[nH]c2ccc(OC)cc12,,,,,Activity [1]: inactive; Activity [2]: inactive
N=C(N)N/N=C/c1ccc(-c2ccccc2C(F)(F)F)o1,73,55%,39.8,100,Efficacy [10]: 93%; Efficacy [11]: 114%; Activity (Rattus norvegicus [12]): inactive
N=C(N)N/N=C/c1ccc(Cl)c(C(F)(F)F)c1,114,46%,> 3160,,Activity [10]: 42%; Activity (Rattus norvegicus [13]): Active; Activity (Rattus norvegicus [5]): inactive; Activity (Rattus norvegicus [6]): Dose-dependent effect; Efficacy [11]: 89%
C/C(=N\N=C(N)N)c1ccc(Cl)c(Cl)c1,64,inactive,,501,
CC(C)c1ccccc1-c1ccc(/C=N/NC(=N)N)o1,70,62%,158,200,
C/C(=N\NC(=N)N)c1ccc(Cl)c(C(F)(F)F)c1,66,inactive,,398,
NC(N)=N/N=C/c1ccc(Cl)c(Cl)c1,,,,1000,pKa [14]: 8.4; bioavailability [15]: 43%; logP [16]: 2.8; half-life [17]: 2.5 h; microsomal CLint [18]: 18 µL/min/mg; logD [19]: 1.8; microsomal CLint [20]: 26 µL/min/mg
CN(C)c1cccc2c(S(=O)(=O)N3CCC[C@H]3C(=O)N[C@@H](CCC(N)=O)C(=O)N[C@@H](CCCNC(=N)N)C(N)=O)cccc12,,,,,Activity (Rattus norvegicus [21]): Active
Cc1ccccc1-c1ccc(/C=N/NC(=N)N)o1,90,55%,79.4,100,
Cn1c(/C=N/NC(=N)N)ccc1-c1ccccc1C(F)(F)F,72,36%,316,126,
